Consider 13 molecules from ChEMBL document CHEMBL4270487, “The Berkeleylactones, Antibiotic Macrolides from Fungal Coculture” (J Nat Prod, 2017).

In general, MIC refers to the lowest concentration that inhibits growth of the organism. The low end stands for inhibition by little substance, the high end for a need for much substance. The IC50 is the concentration at which inhibition is half-maximal. Read a low IC50 as greater potency.

Molecules are shown by their SMILES. Converted amounts (≈) assume the structure as drawn. The source made the active and inactive calls. The calls are words filed in the database; no cut-off is given here.

One assay has as its system Streptococcus pyogenes. The assay is described as follows: Antibiotic activity against Streptococcus pyogenes by broth microdilution assay or Alamar blue dye based colorimetric assay. Type of assay: functional. An outline of the steps:
(§1)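 Broth microdilution following CLSI standards, read colorimetrically with Alamar Blue. Test compounds were made as 50 mM stocks in DMSO, then serially diluted 2-fold in the test wells from a top final concentration of 500 μM (500, 250, 125, 64, 32 μM and lower). The MIC was taken from this dilution series.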
On the technique in general: Dilution methods test growth across graded concentrations, often in twofold steps.

For a further assay, the system named is Bacillus anthracis. Nature of the assay: Antibiotic activity against Bacillus anthracis by broth microdilution assay or Alamar blue dye based colorimetric assay. In kind it is functional. An outline of the steps: (§2)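 Minimum inhibitory concentration (MIC) by broth microdilution following CLSI standards, with Alamar Blue as the colorimetric reporter. Test compounds were made up as 50 mM stocks in DMSO and serially diluted 2-fold in the test wells. The top final well concentration was 500 μM (500, 250, 125, 64, 32, 16, 8, 4, 2, 1 μM, etc.).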

The test system of another assay is Nakaseomyces glabratus. The assay is described as follows: Antibiotic activity against Candida glabrata by broth microdilution assay or Alamar blue dye based colorimetric assay. In kind it is functional.
In a further assay the test system is Bacillus subtilis. The assay is described as follows: Antibiotic activity against Bacillus subtilis by broth microdilution assay or Alamar blue dye based colorimetric assay. In kind it is functional. An outline of the steps:
as §1

Another assay relates to Candida albicans. The assay is described as follows: Antibiotic activity against Candida albicans by broth microdilution assay or Alamar blue dye based colorimetric assay. Type of assay: functional.
Assay [1] deals with Staphylococcus aureus. The assay is described as follows: Antibiotic activity against Staphylococcus aureus 13709 by broth microdilution assay or Alamar blue dye based colorimetric assay. Type of assay: functional. An outline of the steps:
as §1

Assay [2] in a line: In-vitro inhibition of protein translation using pY71-sfGFP in PUREexpress in vitro protein synthesis system assessed as reduction in cell-free GFP protein translation at 50 uM measured every 20 mins for 2 hrs. In kind it is functional. An outline of the steps: (§3)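 Cell-free transcription-translation reactions were programmed with the pY71-sfGFP plasmid. The antibiotic solution was dried at the bottom of the tube before the reaction components were added. Erythromycin, josamycin and tylosin served as references at a final 50 μM. Reactions were incubated at 37 °C, with GFP fluorescence (excitation 488 nm, emission 520 nm) read every 20 min for 2 h.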

For assay [3], the system named is Ribosome. The assay is described as follows: Induction of ribosome stalling assessed as induction of stalling of ribosome at ermBL ORF at 50 uM by extension inhibition assay. An outline of the steps:
(§4)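 Primer extension inhibition was run on an ermBL gene template following the published procedure. Erythromycin, josamycin and tylosin were included in the reaction as references at 50 μM. The test agent was present at 50 or 250 μM.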

In the next assay the test system is CCRF-CEM. Nature of the assay: Growth inhibition of human CCRF-CEM cells at 10 uM incubated for 48 hrs by SRB assay. The following applies: read-out: GI. Type of assay: functional. In general terms: The SRB assay estimates cell density from bound dye.
For another assay, the system named is K562. The assay is described as follows: Growth inhibition of human K562 cells at 10 uM incubated for 48 hrs by SRB assay. Type of assay: functional. The following applies: K562, 48 h, read-out: GI.
The next assay concerns the target Stromelysin-1 (Homo sapiens, UniProt P08254). The assay is described as follows: Inhibition of MMP3 (unknown origin).
For assay [4], the system named is Staphylococcus aureus. Nature of the assay: Antibiotic activity against methicillin-resistant Staphylococcus aureus isolate CAIRD116 by broth microdilution assay or Alamar blue dye based colorimetric assay. In kind it is functional. An outline of the steps: as §2
Assay [5] deals with Staphylococcus aureus. Nature of the assay: Antibiotic activity against methicillin-resistant Staphylococcus aureus isolate CAIRD148 by broth microdilution assay or Alamar blue dye based colorimetric assay. Type of assay: functional. An outline of the steps: as §2
The subject of assay [6] is Staphylococcus aureus. Nature of the assay: Antibiotic activity against methicillin-resistant Staphylococcus aureus isolate CAIRD142 by broth microdilution assay or Alamar blue dye based colorimetric assay. Type of assay: functional. An outline of the steps: as §2
Assay [7] has as its system Staphylococcus aureus. The assay is described as follows: Antibiotic activity against methicillin-resistant Staphylococcus aureus isolate NE277 by broth microdilution assay or Alamar blue dye based colorimetric assay. Type of assay: functional. An outline of the steps: as §2
Assay [8] can be described thus: In-vitro inhibition of protein translation using pY71-sfGFP in PUREexpress in vitro protein synthesis system assessed as reduction in cell-free GFP protein translation at 250 uM measured every 20 mins for 2 hrs. Type of assay: functional. An outline of the steps:
as §3

Assay [9] relates to Ribosome. Nature of the assay: Induction of ribosome stalling (unknown origin) assessed as induction of stalling of ribosome at ermBL ORF at 250 uM by extension inhibition assay. An outline of the steps:
as §4

Assay [10] concerns RPMI-8226. Nature of the assay: Cytotoxicity human RPMI8226 cells assessed as cell lethality at 10 uM incubated for 48 hrs by SRB assay. Type of assay: functional. An outline of the steps: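 Single-dose (10 μM) screen run by the NCI Developmental Therapeutics Program across its 60 cell-line panel. Read as percent growth inhibition.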
Assay [11] concerns RPMI-8226. Nature of the assay: Growth inhibition of human RPMI8226 cells at 10 uM incubated for 48 hrs by SRB assay. Type of assay: functional. Conditions: RPMI-8226, 48 h, read-out: GI.

Sequence of Stromelysin-1 (P08254 whole entry): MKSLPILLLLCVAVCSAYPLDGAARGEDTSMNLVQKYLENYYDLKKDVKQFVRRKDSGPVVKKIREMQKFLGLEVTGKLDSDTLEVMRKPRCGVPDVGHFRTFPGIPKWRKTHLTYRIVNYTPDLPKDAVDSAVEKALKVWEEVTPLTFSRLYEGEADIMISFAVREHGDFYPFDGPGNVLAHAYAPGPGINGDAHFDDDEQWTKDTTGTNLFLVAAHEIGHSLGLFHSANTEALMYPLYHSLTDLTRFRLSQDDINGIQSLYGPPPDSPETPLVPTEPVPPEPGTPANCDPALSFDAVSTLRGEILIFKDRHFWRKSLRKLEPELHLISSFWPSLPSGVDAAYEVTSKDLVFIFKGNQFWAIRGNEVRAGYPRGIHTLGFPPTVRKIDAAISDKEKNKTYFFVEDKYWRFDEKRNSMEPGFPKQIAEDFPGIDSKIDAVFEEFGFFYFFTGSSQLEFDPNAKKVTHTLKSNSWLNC

As for `C[C@@H]1CC(O)CCCCCCC[C@H](OC(=O)CCC(=O)O)C(=O)/C=C/C(=O)O1` (some centres not stated), the minimum inhibitory concentration (MIC) against Streptococcus pyogenes was 125 µM (≈ 49.8 µg/mL); with Bacillus anthracis, 64 µM (≈ 25.5 µg/mL); against Nakaseomyces glabratus, above 1000 µM; against Bacillus subtilis it was 250 µM (≈ 99.6 µg/mL); in the assay with Candida albicans it was above 1000 µM; in the assay with Staphylococcus aureus [1], 32 µM (≈ 12.8 µg/mL).

As to `CC[C@H]1OC(=O)C[C@@H](O)[C@H](C)[C@@H](O[C@@H]2O[C@H](C)[C@@H](O[C@H]3C[C@@](C)(O)[C@@H](O)[C@H](C)O3)[C@H](N(C)C)[C@H]2O)[C@@H](CC=O)C[C@@H](C)C(=O)/C=C/C(C)=C/[C@@H]1CO[C@@H]1O[C@H](C)[C@@H](O)[C@@H](OC)[C@H]1OC`, the “translation inhibition (active/not active)” value in [2] was “Active”. The result with Ribosome [3] was Active.

Take `C[C@H]1OC(=O)/C=C/C(=O)[C@@H](OC(=O)CCC(=O)O)CCCCCCCC[C@@H]1O`: the values for the inhibition of growth at 10 µM in the assay on CCRF-CEM and in the assay with K562 were 48% and 46%, respectively. Besides, the MIC turned out to be 64 µM (≈ 25.5 µg/mL) with Streptococcus pyogenes; 16 µM (≈ 6.38 µg/mL) with Bacillus anthracis; 64 µM (≈ 25.5 µg/mL) with Nakaseomyces glabratus; 64 µM (≈ 25.5 µg/mL) in the assay with Bacillus subtilis; 125 µM (≈ 49.8 µg/mL) against Candida albicans; 16 µM (≈ 6.38 µg/mL) against Staphylococcus aureus [1].

On to `C[C@H]1OC(=O)/C=C/[C@@H](O)[C@@H](O)CCCCCCCC[C@@H]1O`, for which the inhibition of growth at 10 µM in the assay on CCRF-CEM stood at 38%. In addition, the MIC is 500 µM (≈ 150 µg/mL) against Streptococcus pyogenes; 250 µM (≈ 75.1 µg/mL) in the assay with Bacillus anthracis; above 1000 µM against Nakaseomyces glabratus; above 1000 µM with Bacillus subtilis; above 1000 µM against Candida albicans; 64 µM (≈ 19.2 µg/mL) against Staphylococcus aureus [1]. This molecule also returned a 50% inhibitory concentration (IC50) against Stromelysin-1 of 150 µM.

As to `C[C@@H]1CCCCCCCCC[C@H](OC(=O)CCC(=O)O)C(=O)C[C@@H](SC[C@@H](O)C(=O)O)C(=O)O1`, the MIC came to 32 µM in the assay with Staphylococcus aureus [4]; 16 µM in the assay on Staphylococcus aureus [5]; 250 µM (≈ 126 µg/mL) against Streptococcus pyogenes; 32 µM in the assay with Staphylococcus aureus [6]; 16 µM (≈ 8.07 µg/mL) with Bacillus anthracis; 64 µM (≈ 32.3 µg/mL) with Nakaseomyces glabratus. In addition, the MIC against Bacillus subtilis was 64 µM (≈ 32.3 µg/mL); against Candida albicans, above 250 µM; in the assay with Staphylococcus aureus [7], 16 µM (≈ 8.07 µg/mL); in the assay with Staphylococcus aureus [1] it was 8 µM (≈ 4.04 µg/mL).

For the molecule `CC[C@H]1OC(=O)[C@H](C)[C@@H](O[C@H]2C[C@@](C)(OC)[C@@H](O)[C@H](C)O2)[C@H](C)[C@@H](O[C@@H]2O[C@H](C)C[C@H](N(C)C)[C@H]2O)[C@](C)(O)C[C@@H](C)C(=O)[C@H](C)[C@@H](O)[C@]1(C)O` [ERYTHROMYCIN], in [2], the “translation inhibition (active/not active)” value is “Active”. Moreover, the MIC with Staphylococcus aureus [4], against Staphylococcus aureus [5] and against Staphylococcus aureus [6] was above 32 µg/mL in each case. Besides, the result with Ribosome [3] was Active.

`CO[C@@H]1[C@@H](O[C@@H]2O[C@H](C)[C@@H](O[C@H]3C[C@@](C)(O)[C@@H](OC(=O)CC(C)C)[C@H](C)O3)[C@H](N(C)C)[C@H]2O)[C@@H](CC=O)C[C@@H](C)[C@@H](O)/C=C/C=C/C[C@@H](C)OC(=O)C[C@H]1OC(C)=O`: the “translation inhibition (active/not active)” value in assay [2] was “Active”. Also, the result with Ribosome [3] was Active.

Regarding `Cc1nnc(SCC2=C(C(=O)O)N3C(=O)[C@@H](NC(=O)Cn4cnnn4)[C@H]3SC2)s1` [CEFAZOLIN], the MIC against Staphylococcus aureus [4], against Staphylococcus aureus [5] and against Staphylococcus aureus [6] was 256 µg/mL throughout.

Turning to `C[C@H]1COc2c(N3CCN(C)CC3)c(F)cc3c(=O)c(C(=O)O)cn1c23.C[C@H]1COc2c(N3CCN(C)CC3)c(F)cc3c(=O)c(C(=O)O)cn1c23.O` [LEVOFLOXACIN], the MIC was above 16 µg/mL in the assay on Staphylococcus aureus [4], above 16 µg/mL in the assay on Staphylococcus aureus [5] and 0.25 µg/mL against Staphylococcus aureus [6].

Turning to `C[C@@H]1CCCCCCCCC[C@H](O)C(=O)C[C@@H](SC[C@@H](O)C(=O)O)C(=O)O1`, the “translation inhibition (active/not active)” value in assay [2] was “inactive”. Further, the MIC was determined as 2 µM against Staphylococcus aureus [4]; 2 µM in the assay on Staphylococcus aureus [5]; 8 µM (≈ 3.24 µg/mL) in the assay on Streptococcus pyogenes; 4 µM in the assay on Staphylococcus aureus [6]; 8 µM (≈ 3.24 µg/mL) in the assay on Bacillus anthracis; 16 µM (≈ 6.47 µg/mL) against Nakaseomyces glabratus. The MIC in the assay with Bacillus subtilis is 32 µM (≈ 12.9 µg/mL); in the assay on Candida albicans, 64 µM (≈ 25.9 µg/mL); in the assay on Staphylococcus aureus [7], 2 µM (≈ 0.809 µg/mL); with Staphylococcus aureus [1], 2 µM (≈ 0.809 µg/mL). Also, the inhibition entry in assay [8] is “inactive”. For the same molecule, the result with Ribosome [9] and in the assay on Ribosome [3] was inactive. For the same molecule, in the assay with K562, the inhibition of growth at 10 µM came to 85%. For the same molecule, the IC50 against Stromelysin-1 turned out to be 100 µM. Further, the Activity with RPMI-8226 [10] is recorded as 2.4%.

On to `CCC[C@@H]1C[C@@H](C(=O)N[C@@H]([C@H]2O[C@H](SC)[C@H](O)[C@@H](O)[C@H]2O)[C@H](C)Cl)N(C)C1` [CLINDAMYCIN], for which the minimum inhibitory concentration (MIC) with Staphylococcus aureus [4], in the assay on Staphylococcus aureus [5] and against Staphylococcus aureus [6] was above 16 µg/mL each time.

For `C[C@@H]1CCCCCCCCC[C@H](OC(=O)CCC(=O)O)C(=O)/C=C/C(=O)O1`, the minimal inhibitory concentration (MIC) with Staphylococcus aureus [4] amounted to 16 µM; against Staphylococcus aureus [5], 16 µM; with Streptococcus pyogenes it was 125 µM (≈ 47.8 µg/mL); with Staphylococcus aureus [6], 16 µM; in the assay with Bacillus anthracis, 16 µM (≈ 6.12 µg/mL); against Nakaseomyces glabratus, 125 µM (≈ 47.8 µg/mL). Moreover, the MIC with Bacillus subtilis came to 32 µM (≈ 12.2 µg/mL); in the assay on Candida albicans it was 250 µM (≈ 95.6 µg/mL); against Staphylococcus aureus [7], 16 µM (≈ 6.12 µg/mL); with Staphylococcus aureus [1], 8 µM (≈ 3.06 µg/mL). On Stromelysin-1, this molecule showed a concentration for half-maximal inhibition (IC50) of 50 µM. Further, the inhibition of growth at 10 µM with RPMI-8226 [11] was determined as 48%.

On to `C[C@H]1c2cccc(O)c2C(=O)C2=C(O)[C@]3(O)C(=O)C(C(N)=O)=C(O)[C@@H](N(C)C)[C@@H]3[C@@H](O)[C@@H]21.O` [DOXYCYCLINE], for which the MIC came to 8 µg/mL with Staphylococcus aureus [4], 0.25 µg/mL with Staphylococcus aureus [5] and 16 µg/mL against Staphylococcus aureus [6].
